{"source": "ChEMBL document CHEMBL1133101", "about": "“7-Methyl-6,7,8,9,14,15-hexahydro-5H-benz[d]indolo[2,3-g]azecine: a new heterocyclic system and a new lead compound for dopamine receptor antagonists” (J Med Chem, 2000)", "key": {"[1]": {"target": "Neuronal acetylcholine receptor (Rattus norvegicus) (UniProt P04757+P09483+P12389+P12390+P12392+P43144+Q9JLB5+P12391+P43143+P20420+Q05941)", "test": "% Decrease of Nicotinic acetylcholine receptor-bound radioactivity using cytisine as a radioligand.", "assay_type": "protein-complex assay", "design": "scale not given: the % may be the effect or the level left", "how_it_was_run": "(§1)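 Preliminary screen of receptors isolated from rat or pig tissues, run with minor changes to standard procedures. Each compound was tested at a single fixed concentration for each receptor. The read-out was the percent decrease in binding of the named radioligand.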"}, "[2]": {"test": "% Decrease of Phorbol Diester Receptor -bound radioactivity using PDBU as a radioligand.", "design": "scale not given: the % may be the effect or the level left", "how_it_was_run": "as §1"}, "[3]": {"target": "GABA-A receptor; anion channel (Homo sapiens) (UniProt P14867+P47870+P18507+P28472+P48169+Q99928+Q9UN88+P34903+O00591+O14764+Q8N1C3+P18505+P78334+P47869+P31644+Q16445)", "test": "Displacement of muscimol from GABA-A receptor", "assay_type": "protein-complex assay", "how_it_was_run": "as §1"}, "[4]": {"target": "T1, Adrenergic receptor alpha-1 (Homo sapiens, UniProt P35348+P25100+P35368)", "T1 sequence (P35348 whole entry)": "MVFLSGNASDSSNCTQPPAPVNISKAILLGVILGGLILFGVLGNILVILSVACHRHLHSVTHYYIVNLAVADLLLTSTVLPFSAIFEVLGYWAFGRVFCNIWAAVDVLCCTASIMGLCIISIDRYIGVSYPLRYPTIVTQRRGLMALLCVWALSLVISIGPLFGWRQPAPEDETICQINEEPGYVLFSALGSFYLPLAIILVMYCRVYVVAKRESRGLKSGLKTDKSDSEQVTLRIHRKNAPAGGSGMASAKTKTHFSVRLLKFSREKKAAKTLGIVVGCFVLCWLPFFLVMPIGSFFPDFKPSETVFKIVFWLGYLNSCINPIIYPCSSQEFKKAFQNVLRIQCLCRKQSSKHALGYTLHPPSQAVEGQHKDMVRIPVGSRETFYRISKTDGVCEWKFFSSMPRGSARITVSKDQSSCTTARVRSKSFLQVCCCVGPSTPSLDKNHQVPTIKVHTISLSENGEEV", "T1 sequence (P25100 whole entry)": "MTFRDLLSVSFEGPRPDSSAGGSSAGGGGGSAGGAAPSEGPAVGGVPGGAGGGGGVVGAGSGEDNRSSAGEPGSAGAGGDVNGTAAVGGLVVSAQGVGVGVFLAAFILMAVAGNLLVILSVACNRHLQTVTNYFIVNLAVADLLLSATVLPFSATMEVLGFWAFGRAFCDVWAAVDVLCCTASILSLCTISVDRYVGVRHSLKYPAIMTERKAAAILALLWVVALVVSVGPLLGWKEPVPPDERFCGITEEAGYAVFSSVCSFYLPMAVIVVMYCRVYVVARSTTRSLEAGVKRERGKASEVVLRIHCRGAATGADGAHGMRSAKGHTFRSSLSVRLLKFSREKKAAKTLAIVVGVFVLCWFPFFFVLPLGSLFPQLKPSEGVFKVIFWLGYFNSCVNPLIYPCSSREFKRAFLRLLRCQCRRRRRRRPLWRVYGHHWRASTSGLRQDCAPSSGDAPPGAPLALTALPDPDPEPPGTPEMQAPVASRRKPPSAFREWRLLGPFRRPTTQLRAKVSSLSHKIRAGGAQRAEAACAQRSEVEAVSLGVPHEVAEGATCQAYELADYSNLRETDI", "T1 sequence (P35368 whole entry)": "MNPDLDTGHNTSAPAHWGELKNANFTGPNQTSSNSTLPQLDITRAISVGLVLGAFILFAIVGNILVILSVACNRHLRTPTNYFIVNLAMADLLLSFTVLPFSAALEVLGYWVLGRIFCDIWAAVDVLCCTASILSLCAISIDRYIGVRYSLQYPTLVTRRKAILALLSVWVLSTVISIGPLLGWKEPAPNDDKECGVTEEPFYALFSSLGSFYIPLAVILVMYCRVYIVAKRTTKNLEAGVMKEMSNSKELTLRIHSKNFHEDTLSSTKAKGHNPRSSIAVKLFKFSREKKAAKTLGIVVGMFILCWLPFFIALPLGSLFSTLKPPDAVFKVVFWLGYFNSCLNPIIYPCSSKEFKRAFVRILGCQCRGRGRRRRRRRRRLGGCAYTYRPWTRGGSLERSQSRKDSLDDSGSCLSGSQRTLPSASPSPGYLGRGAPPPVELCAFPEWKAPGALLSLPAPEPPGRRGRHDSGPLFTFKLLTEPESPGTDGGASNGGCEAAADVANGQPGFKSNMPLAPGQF", "test": "Binding affinity against Alpha-1 adrenergic receptor", "assay_type": "protein assay"}, "[5]": {"target": "Sodium-dependent serotonin transporter (Homo sapiens) (UniProt P31645)", "sequence (P31645 whole entry, looked up)": "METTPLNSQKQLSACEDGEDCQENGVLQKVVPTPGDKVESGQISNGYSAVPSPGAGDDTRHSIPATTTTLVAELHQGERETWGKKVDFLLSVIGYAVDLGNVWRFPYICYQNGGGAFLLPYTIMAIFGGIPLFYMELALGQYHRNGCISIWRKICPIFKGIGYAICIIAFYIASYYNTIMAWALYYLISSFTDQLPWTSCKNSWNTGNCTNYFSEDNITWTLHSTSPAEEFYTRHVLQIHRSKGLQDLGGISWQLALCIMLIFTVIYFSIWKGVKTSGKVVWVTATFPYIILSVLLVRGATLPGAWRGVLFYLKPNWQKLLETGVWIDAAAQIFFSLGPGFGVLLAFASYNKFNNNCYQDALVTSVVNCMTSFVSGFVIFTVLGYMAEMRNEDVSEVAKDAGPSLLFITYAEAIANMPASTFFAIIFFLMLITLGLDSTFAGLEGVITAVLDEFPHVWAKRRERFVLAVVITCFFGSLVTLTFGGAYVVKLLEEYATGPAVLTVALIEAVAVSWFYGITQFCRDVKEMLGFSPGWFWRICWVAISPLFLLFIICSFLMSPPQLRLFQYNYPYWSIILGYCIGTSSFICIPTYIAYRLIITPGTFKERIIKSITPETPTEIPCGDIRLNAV", "test": "% Decrease of 5-HT carrier-receptor -bound radioactivity using paroxetine as a radioligand.", "design": "concentration or dose not given beside the values", "how_it_was_run": "as §1"}, "[6]": {"target": "Glutamate [NMDA] receptor (Homo sapiens) (UniProt Q05586+Q12879+Q13224+O15399+O60391+Q14957+Q8TCU5)", "test": "Percent decrease of N-methyl-D-aspartate glutamate receptor binding using MK-801", "assay_type": "protein-complex assay", "design": "concentration or dose not given beside the values", "how_it_was_run": "as §1"}, "[7]": {"test": "Percent decrease in Bradykinin receptor binding", "design": "concentration or dose not given beside the values", "how_it_was_run": "as §1"}, "[8]": {"test": "Percent decrease of Endothelin receptor binding using [125I]sarafotoxin", "design": "concentration or dose not given beside the values"}, "[9]": {"target": "Adrenergic receptor alpha-1 (Homo sapiens) (UniProt P35348+P25100+P35368)", "test": "Percent decrease in Alpha-1 adrenergic receptor binding using prazosin", "assay_type": "protein assay", "how_it_was_run": "as §1"}, "[10]": {"target": "T2, Adenosine receptor A1 (Homo sapiens) (UniProt P30542)", "T2 sequence (whole entry)": "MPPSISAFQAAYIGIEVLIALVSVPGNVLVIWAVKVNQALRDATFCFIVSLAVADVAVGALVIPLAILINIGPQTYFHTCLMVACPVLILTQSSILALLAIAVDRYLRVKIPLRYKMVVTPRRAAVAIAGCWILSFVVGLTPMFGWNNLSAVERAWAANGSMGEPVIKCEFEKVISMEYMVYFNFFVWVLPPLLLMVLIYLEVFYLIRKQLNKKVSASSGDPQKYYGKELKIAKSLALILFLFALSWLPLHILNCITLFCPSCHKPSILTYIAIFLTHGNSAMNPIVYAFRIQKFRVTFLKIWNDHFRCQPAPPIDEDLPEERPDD", "test": "Percent decrease in adenosine-A1-receptor binding using CPDPX", "design": "scale not given: the % may be the effect or the level left", "how_it_was_run": "as §1"}, "[11]": {"target": "D(2) dopamine receptor (Rattus norvegicus) (UniProt P61169)", "sequence (P61169 whole entry)": "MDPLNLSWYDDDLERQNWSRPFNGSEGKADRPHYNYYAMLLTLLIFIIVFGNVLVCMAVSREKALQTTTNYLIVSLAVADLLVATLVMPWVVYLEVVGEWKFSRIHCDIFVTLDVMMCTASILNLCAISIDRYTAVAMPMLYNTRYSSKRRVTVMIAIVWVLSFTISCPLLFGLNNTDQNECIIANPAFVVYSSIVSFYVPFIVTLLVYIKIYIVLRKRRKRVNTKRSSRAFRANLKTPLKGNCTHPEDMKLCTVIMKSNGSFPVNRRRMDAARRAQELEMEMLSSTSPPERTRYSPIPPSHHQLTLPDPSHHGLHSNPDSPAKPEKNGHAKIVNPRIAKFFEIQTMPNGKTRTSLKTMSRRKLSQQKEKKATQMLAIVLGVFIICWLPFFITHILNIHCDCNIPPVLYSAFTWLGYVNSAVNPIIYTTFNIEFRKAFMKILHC", "test": "Percent decrease in Dopamine receptor D2 binding using spiperone", "design": "scale not given: the % may be the effect or the level left", "how_it_was_run": "as §1"}}}
{"smiles": "CN1CCc2ccccc2Cc2[nH]c3ccccc3c2CC1", "values": [{"measurement": "Activity", "setting": "[1]", "value": -3, "unit": "%"}, {"measurement": "Activity", "setting": "[2]", "value": 0, "unit": "%"}, {"measurement": "Activity", "setting": "[3]", "value": -9, "unit": "%"}, {"measurement": "Ki", "setting": "[4]", "value": 11, "unit": "nM"}, {"measurement": "Activity", "setting": "[5]", "value": -8, "unit": "%"}, {"measurement": "Activity", "setting": "[6]", "value": -18, "unit": "%"}, {"measurement": "Activity", "setting": "[7]", "value": -2, "unit": "%"}, {"measurement": "Activity", "setting": "[8]", "value": 0, "unit": "%"}, {"measurement": "Decrease", "setting": "[9]", "value": -97, "unit": "%"}]}
{"smiles": "COc1cc2c(cc1OC)C1c3[nH]c4ccccc4c3CCN1CC2", "note": "(configuration not stated)", "values": [{"measurement": "Activity", "setting": "[10]", "value": 26, "unit": "%"}, {"measurement": "Activity", "setting": "[1]", "value": -4, "unit": "%"}, {"measurement": "Activity", "setting": "[11]", "value": -11, "unit": "%"}, {"measurement": "Activity", "setting": "[2]", "value": -9, "unit": "%"}, {"measurement": "Activity", "setting": "[3]", "value": -26, "unit": "%"}, {"measurement": "Ki", "setting": "[4]", "value": 17, "unit": "nM"}, {"measurement": "Activity", "setting": "[5]", "value": -8, "unit": "%"}, {"measurement": "Activity", "setting": "[6]", "value": -14, "unit": "%"}, {"measurement": "Activity", "setting": "[7]", "value": 9, "unit": "%"}, {"measurement": "Activity", "setting": "[8]", "value": 0, "unit": "%"}, {"measurement": "Decrease", "setting": "[9]", "value": -94, "unit": "%"}]}
{"smiles": "c1ccc2c(c1)CCN1CCc3c([nH]c4ccccc34)C21", "note": "(configuration not stated)", "values": [{"measurement": "Activity", "setting": "[10]", "value": 13, "unit": "%"}, {"measurement": "Activity", "setting": "[1]", "value": 0, "unit": "%"}, {"measurement": "Activity", "setting": "[11]", "value": -19, "unit": "%"}, {"measurement": "Activity", "setting": "[2]", "value": -6, "unit": "%"}, {"measurement": "Activity", "setting": "[3]", "value": -17, "unit": "%"}, {"measurement": "Ki", "setting": "[4]", "value": 79, "unit": "nM"}, {"measurement": "Activity", "setting": "[5]", "value": -32, "unit": "%"}, {"measurement": "Activity", "setting": "[6]", "value": -33, "unit": "%"}, {"measurement": "Activity", "setting": "[7]", "value": -2, "unit": "%"}, {"measurement": "Activity", "setting": "[8]", "value": -1, "unit": "%"}, {"measurement": "Decrease", "setting": "[9]", "value": -82, "unit": "%"}]}
{"smiles": "c1ccc2c3c([nH]c2c1)C1c2[nH]c4ccccc4c2CCN1CC3", "values": [{"measurement": "Activity", "setting": "[10]", "value": 17, "unit": "%"}, {"measurement": "Activity", "setting": "[1]", "value": 1, "unit": "%"}, {"measurement": "Activity", "setting": "[11]", "value": -51, "unit": "%"}, {"measurement": "Activity", "setting": "[2]", "value": -15, "unit": "%"}, {"measurement": "Activity", "setting": "[3]", "value": 5, "unit": "%"}, {"measurement": "Ki", "setting": "[4]", "value": 76, "unit": "nM"}, {"measurement": "Activity", "setting": "[5]", "value": -45, "unit": "%"}, {"measurement": "Activity", "setting": "[6]", "value": -52, "unit": "%"}, {"measurement": "Activity", "setting": "[7]", "value": 2, "unit": "%"}, {"measurement": "Activity", "setting": "[8]", "value": 1, "unit": "%"}, {"measurement": "Decrease", "setting": "[9]", "value": -88, "unit": "%"}]}
